Our source for the Intrinsic clearance and EC50 values is ChEMBL document CHEMBL4308828, “Fragment Based Optimization of Metabotropic Glutamate Receptor 2 (mGluR2) Positive Allosteric Modulators in the Absence of Structural Information” (J Med Chem, 2018).

Some results are limits rather than exact numbers.

Data set [1] is described as follows: Intrinsic clearance in human liver microsomes at 2.5 uM. The class given is ADME, Microsome. The method, boiled down: (§1)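 Liver microsomes (0.5 mg/mL) of human, Wistar rat or NMRI mouse; compound 2.5 μM initial, incubated for various times. Intrinsic clearance (mL/min·g liver) taken as rate of compound consumption under first-order conditions, Clint = Vmax/KM or V/S when S ≪ KM.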
Background: Microsomes from liver hold many membrane-bound enzymes, among them those of drug oxidation.

The target in data set [2] is Metabotropic glutamate receptor 2 (Homo sapiens, UniProt Q14416). The data set is described as follows: Positive allosteric modulation of human mGluR2 expressed in human Chem1 cells assessed as increase in glutamate-induced intracellular calcium influx preincubated for 30 mins followed by glutamate addition by calcium-5 dye based fluorometric assay. The class given is functional, cell-based. In a few lines:
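Chem-1 cells stably expressing human mGlu2, 30000 cells/well, overnight at 37 °C. Loaded with Calcium 5 dye (30 min, 37 °C) in buffer with GPT/pyruvate, washed, then compound or vehicle 30 min at 37 °C. Glutamate at EC5-EC20 added after 20 s baseline; fluorescence 485/525 nm read 40 s. ΔF/F from multiple wells; sigmoid fits give EC50, three independent experiments. Final DMSO 1%.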
(In general: A change in cytosolic calcium serves as a functional read-out for many receptors and channels.)

The nature of data set [3]: Intrinsic clearance in Wistar rat liver microsomes at 2.5 uM. The class given is ADME, Microsome. The method, boiled down: as §1
Data set [4] is described as follows: Intrinsic clearance in NMRI mouse liver microsomes at 2.5 uM. The class given is ADME, Microsome. The method, boiled down:
as §1

Chain of Metabotropic glutamate receptor 2 (Q14416 whole entry): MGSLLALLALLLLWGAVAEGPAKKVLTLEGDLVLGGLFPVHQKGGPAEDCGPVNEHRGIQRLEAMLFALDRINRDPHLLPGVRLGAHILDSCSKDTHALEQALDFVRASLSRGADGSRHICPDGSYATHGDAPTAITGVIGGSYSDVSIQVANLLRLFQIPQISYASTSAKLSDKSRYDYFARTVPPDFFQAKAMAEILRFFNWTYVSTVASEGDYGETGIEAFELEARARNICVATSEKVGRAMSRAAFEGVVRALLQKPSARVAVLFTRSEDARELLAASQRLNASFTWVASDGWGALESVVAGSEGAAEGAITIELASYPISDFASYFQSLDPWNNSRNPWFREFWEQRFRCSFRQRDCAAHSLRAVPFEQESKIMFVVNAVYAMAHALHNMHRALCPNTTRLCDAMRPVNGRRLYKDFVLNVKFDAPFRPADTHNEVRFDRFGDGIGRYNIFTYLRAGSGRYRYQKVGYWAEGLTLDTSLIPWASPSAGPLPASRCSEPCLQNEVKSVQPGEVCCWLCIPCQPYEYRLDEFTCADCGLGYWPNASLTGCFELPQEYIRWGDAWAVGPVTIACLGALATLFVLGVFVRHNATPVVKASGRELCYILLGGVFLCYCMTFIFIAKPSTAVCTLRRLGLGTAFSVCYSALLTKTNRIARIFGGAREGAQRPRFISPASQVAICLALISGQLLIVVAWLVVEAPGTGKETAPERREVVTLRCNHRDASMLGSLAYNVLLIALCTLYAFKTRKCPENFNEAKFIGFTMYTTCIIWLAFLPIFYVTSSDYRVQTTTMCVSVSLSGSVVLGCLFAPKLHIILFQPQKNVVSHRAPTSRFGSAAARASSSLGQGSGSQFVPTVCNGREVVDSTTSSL

In general, EC50 refers to the concentration giving half of the maximal effect. Turning to `Fc1cc(Cn2nnc3c(Br)cccc32)ccc1Cl`, the results for the Intrinsic clearance in data set [1], in data set [3] and in data set [4] were 0.4 mL/min/g, 3.1 mL/min/g and 2.2 mL/min/g, respectively. Moreover, the EC50 in data set [2] came to 18 nM.
For `N#Cc1cccc2c1nnn2Cc1ccc(-c2ccc(Cl)cc2F)nc1` the same measures were 0.05 mL/min/g, 0.1 mL/min/g, 1.6 mL/min/g and 33 nM.
Consider `Clc1cc(Br)c2nnn(CC3CC3)c2c1`, for which the Intrinsic clearance in data set [1] stood at 0.5 mL/min/g; in data set [3], 1.1 mL/min/g; in data set [4], 11.4 mL/min/g. The EC50 in data set [2] is 60 nM.
Taken in the same sequence, the figures for `Fc1cc(Cl)ccc1-c1ccc(Cn2nnc3ccccc32)nc1` were 0.8 mL/min/g, 2.3 mL/min/g, 1.6 mL/min/g and 141 nM.
With `CCCn1nnc2c(Br)cccc21`, the Intrinsic clearance in data set [1] came out at 4.7 mL/min/g; in data set [3], 0.8 mL/min/g; in data set [4], 7.7 mL/min/g. Moreover, in data set [2], the EC50 is 270 nM.
With `COc1cc(Br)c2nnn(CC3CC3)c2c1`, the EC50 in data set [2] worked out at 730 nM.
As to `CCCCn1nnc2c(Br)cccc21`, the Intrinsic clearance came to 9.5 mL/min/g in data set [1], 4.4 mL/min/g in data set [3] and 8.3 mL/min/g in data set [4]. Moreover, the EC50 in data set [2] was 60 nM.
For `COc1cccc2c1nnn2CC1CC1` the same measures were 1.8 mL/min/g, 0.8 mL/min/g, 8.3 mL/min/g and 400 nM.
Taken in the same sequence, the figures for `Brc1cccc2c1nnn2CC1CCCCC1` were 11.9 mL/min/g, 16.2 mL/min/g, 15.3 mL/min/g and 10 nM.
For `Fc1ccc2nnn(Cc3ccc(-c4ccc(Cl)cc4F)nc3)c2c1` the same measures were 0.1 mL/min/g, 1 mL/min/g, 2.2 mL/min/g and 86 nM.
Take `FC(F)(F)c1ccc(-c2ccc(Cn3nnc4ccccc43)cc2)c(Cl)c1`: the Intrinsic clearance in data set [1] is 0 mL/min/g; in data set [3], 0.5 mL/min/g; in data set [4], 0.4 mL/min/g. In addition, the EC50 in data set [2] was 37 nM.
Taken in the same sequence, the figures for `Clc1ccc(Cn2nnc3c(Br)cccc32)cc1` were 0.6 mL/min/g, 2.2 mL/min/g, 2 mL/min/g and 17 nM.
Turning to `c1ccc(-c2ccc(Cn3nnc4ccccc43)cc2)cc1`, the results for the Intrinsic clearance in data set [1], in data set [3] and in data set [4] were 7.9 mL/min/g, 12.6 mL/min/g and 11.4 mL/min/g, respectively. In addition, the EC50 in data set [2] was 155 nM.
Taken in the same sequence, the figures for `Clc1ccc(-c2ccc(Cn3nnc4ccccc43)cc2)c(Cl)c1` were 0.6 mL/min/g, 1.4 mL/min/g, 1.3 mL/min/g and 79 nM.
For `Clc1ccc(Cn2nnc3c(Br)cccc32)cn1`, in data set [2], the EC50 was found to be 290 nM.
Consider `Brc1cccc2c1nnn2CC1CCC1`, for which the Intrinsic clearance came to 8.7 mL/min/g in data set [1], 12 mL/min/g in data set [3] and 11.4 mL/min/g in data set [4]. Also, the EC50 in data set [2] is 20 nM.
For `Fc1ccc(Cn2nnc3c(Br)cccc32)cc1` the same measures were 1.2 mL/min/g, 1 mL/min/g, 1 mL/min/g and 15 nM.
Taken in the same sequence, the figures for `c1ccc(Cn2nnc3ccccc32)cc1` were 7.9 mL/min/g, 1.2 mL/min/g, 1 mL/min/g and 3000 nM.
As for `Clc1cccc2c1nnn2CC1CC1`, the Intrinsic clearance stood at 4.2 mL/min/g in data set [1], 0.5 mL/min/g in data set [3] and 5.7 mL/min/g in data set [4]. Further, the EC50 in data set [2] worked out at 90 nM.
As for `Fc1cc(Cl)ccc1-c1ccc(Cn2nnc3ccccc32)cc1`, the Intrinsic clearance in data set [1] came out at 0.4 mL/min/g; in data set [3], 1.3 mL/min/g; in data set [4] it was 1.1 mL/min/g. Further, the EC50 in data set [2] stood at 28 nM.
`Cn1nnc2c(Br)cccc21`: the EC50 in data set [2] was above 5000 nM.
With `Fc1cc(Cl)ccc1-c1ccc(Cn2nnc3c(F)cccc32)cn1`, the Intrinsic clearance in data set [1] was determined as 0.1 mL/min/g; in data set [3], 0.6 mL/min/g; in data set [4], 2.2 mL/min/g. In addition, in data set [2], the EC50 stood at 27 nM.
As for `Brc1cccc2c1nnn2Cc1ccccc1`, the Intrinsic clearance in data set [1] amounted to 4.7 mL/min/g; in data set [3], 2 mL/min/g; in data set [4] it was 2.3 mL/min/g. Besides, the EC50 in data set [2] was determined as 80 nM.
In the case of `Brc1cccc2c1nnn2CC1CC1`, the Intrinsic clearance was determined as 1.3 mL/min/g in data set [1], 0.6 mL/min/g in data set [3] and 7.7 mL/min/g in data set [4]. For the same compound, the EC50 in data set [2] was determined as 70 nM.
In the case of `Clc1ccc(-c2ccc(Cn3nnc4ccccc43)cn2)cc1`, the Intrinsic clearance in data set [1] came to 0.2 mL/min/g; in data set [3] it was 1 mL/min/g; in data set [4], 3.8 mL/min/g. Also, the EC50 in data set [2] is 70 nM.
Turning to `Fc1ccc(-c2ccc(Cn3nnc4ccccc43)cc2)c(F)c1`, the Intrinsic clearance stood at 0.9 mL/min/g in data set [1], 6.4 mL/min/g in data set [3] and 2.3 mL/min/g in data set [4]. Further, the EC50 in data set [2] came to 71 nM.
For `Fc1cccc(Cn2nnc3c(Br)cccc32)c1` the same measures were 1.8 mL/min/g, 1.6 mL/min/g, 1.3 mL/min/g and 18 nM.
For `Fc1cc(Br)c2nnn(CC3CC3)c2c1` the same measures were 0.4 mL/min/g, 0.5 mL/min/g, 5.7 mL/min/g and 70 nM.
Taken in the same sequence, the figures for `Brc1cc(Br)c2nnn(CC3CC3)c2c1` were 0.6 mL/min/g, 2.3 mL/min/g, 15.3 mL/min/g and 50 nM.
For `Brc1ccc(Cn2nnc3c(Br)cccc32)nc1`, the Intrinsic clearance worked out at 0.3 mL/min/g in data set [1], 0.7 mL/min/g in data set [3] and 1.1 mL/min/g in data set [4]. In addition, in data set [2], the EC50 came to 180 nM.
Turning to `CCn1nnc2c(Br)cccc21`, in data set [2], the EC50 was 2240 nM.
Take `CC(C)Cn1nnc2c(Br)cccc21`: the Intrinsic clearance in data set [1] came out at 4.2 mL/min/g; in data set [3], 4 mL/min/g; in data set [4] it was 3.5 mL/min/g. In data set [2], the EC50 was found to be 140 nM.
Regarding `Brc1ccc(Cn2nnc3c(Br)cccc32)cn1`, the 50% effective concentration (EC50) in data set [2] was found to be 210 nM.
In the case of `Fc1ccccc1-c1ccc(Cn2nnc3ccccc32)cn1`, in data set [2], the EC50 amounted to 600 nM.
As for `Fc1cccc2c1nnn2CC1CC1`, the EC50 in data set [2] stood at 1070 nM.
As to `Fc1ccc2c(c1)nnn2Cc1ccc(-c2ccc(Cl)cc2F)nc1`, the figures for the Intrinsic clearance in data set [1], in data set [3] and in data set [4] were 0.1 mL/min/g, 0.5 mL/min/g and 0.7 mL/min/g, respectively. Further, the 50% effective concentration (EC50) in data set [2] was found to be 68 nM.
Take `Brc1ccc(Cn2nnc3c(Br)cccc32)cc1`: the Intrinsic clearance was found to be 0.4 mL/min/g in data set [1], 2.2 mL/min/g in data set [3] and 2.6 mL/min/g in data set [4]. The EC50 in data set [2] came out at 14 nM.
Taken in the same sequence, the figures for `Fc1ccccc1Cn1nnc2c(Br)cccc21` were 0.2 mL/min/g, 1.8 mL/min/g, 1.7 mL/min/g and 64 nM.
Taken in the same sequence, the figures for `Fc1cc(Cl)ccc1Cn1nnc2c(Br)cccc21` were 0.5 mL/min/g, 3.8 mL/min/g, 1.3 mL/min/g and 23 nM.
Take `Fc1cc(Cl)ccc1-c1ccc(Cn2nnc3c(C(F)(F)F)cccc32)cn1`: the Intrinsic clearance in data set [1] amounted to 0.04 mL/min/g; in data set [3], 0.2 mL/min/g; in data set [4], 0.1 mL/min/g. Besides, the EC50 in data set [2] came out at 13 nM.
Taken in the same sequence, the figures for `Fc1ccc(-c2ccc(Cn3nnc4ccccc43)cc2)c(Cl)c1` were 0.7 mL/min/g, 2.6 mL/min/g, 1.5 mL/min/g and 118 nM.
On to `Fc1cc(C(F)(F)F)ccc1-c1ccc(Cn2nnc3ccccc32)cc1`, for which the Intrinsic clearance in data set [1] stood at 0.1 mL/min/g; in data set [3], 0.4 mL/min/g; in data set [4], 1.2 mL/min/g. Moreover, the EC50 in data set [2] turned out to be 29 nM.
For the compound `N#Cc1cccc2c1nnn2CC1CC1`, the EC50 in data set [2] amounted to 620 nM.
For the compound `Brc1cccc2c1nnn2CC1CCCC1`, the Intrinsic clearance was determined as 7.9 mL/min/g in data set [1], 14.6 mL/min/g in data set [3] and 11.4 mL/min/g in data set [4]. For the same compound, the EC50 in data set [2] was found to be 30 nM.
